# Test results reported in ChEMBL document CHEMBL3751823, “Design, synthesis and antitrypanosomal activities of 2,6-disubstituted-4,5,7-trifluorobenzothiophenes” (Eur J Med Chem, 2016).
# Legend:
# [1] = tested on: Trypanosoma brucei rhodesiense; assay: Antitrypanosomal activity against Trypanosoma brucei rhodesiense STIB 900 after 72 hrs by alamar blue assay; assay type: functional, organism-based; conditions: STIB 900, 72 h
# Procedure, shortened: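 Bloodstream forms of clone STIB 900 (patient isolate, Tanzania 1982), 1 × 10^3 per well, exposed to 3-fold serial dilutions from a top concentration of 30 μg/ml. DMSO stocks were diluted in medium. Incubation 72 h at 37 °C, 5% CO2, in triplicate. Alamar Blue was then added for 2-4 h more. Fluorescence read at ex 530/em 580 nm, IC50 by curve fit.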
# [2] = tested on: MCF7; assay: Cytotoxicity against human MCF7 cells assessed as inhibition of cell proliferation; assay type: cell-based
# [3] = Selectivity index, ratio of IC50 for cytotoxicity against human MCF7 cells to IC50 for Trypanosoma brucei rhodesiense STIB 900; assay type: toxicity, cell-based; conditions: read-out: Ratio IC50
IC50 [1],Compound,IC50 [2],selectivity ratio [3]
11.9 µM,COC(=O)c1cc2c(F)c(F)c(Sc3ccccc3Br)c(F)c2s1,> 25 µM,–
> 10 µM,O=C(CSc1c(F)c(F)c2cc(C(=O)c3ccccc3)sc2c1F)c1ccccc1,> 50 µM,–
31.4 µM,CC(C)(C)c1ccc(Sc2c(F)c(F)c3cc(C(=O)c4ccccc4)sc3c2F)cc1,> 25 µM,–
15.9 µM,O=C(c1ccccc1)c1cc2c(F)c(F)c(Oc3ccccc3Br)c(F)c2s1,> 25 µM,–
0.53 µM,O=C(c1ccccc1)c1cc2c(F)c(F)c(-n3cnc4ccccc43)c(F)c2s1,> 25 µM,50
33 µM,O=C(c1ccccc1)c1cc2c(F)c(F)c(-n3ccnc3)c(F)c2s1,> 60 µM,–
130 µM,COC(=O)c1cc2c(F)c(F)c(-n3ccnc3)c(F)c2s1,> 100 µM,–
0.6 µM,COC(=O)c1cc2c(F)c(F)c(-n3cnc4ccccc43)c(F)c2s1,> 12 µM,> 20
9.8 µM,O=C(c1ccccc1)c1cc2c(F)c(F)c(Sc3ccccc3Br)c(F)c2s1,> 25 µM,–
> 10 µM,COC(=O)CSc1c(F)c(F)c2cc(C(=O)OC)sc2c1F,> 25 µM,–
30 µM,COC(=O)c1cc2c(F)c(F)c(Oc3ccccc3Br)c(F)c2s1,> 25 µM,–
67.2 µM,COC(=O)c1cc2c(F)c(F)c(Sc3ccc(C(C)(C)C)cc3)c(F)c2s1,> 50 µM,–

Compound,IC50 [1],IC50 [2],selectivity ratio [3]
Nc1nc(N)nc(Nc2ccc([As]3SCC(CO)S3)cc2)n1 (configuration not stated) [MELARSOPROL],0.051 µM,–,–
